In assay [1] the target is Sodium channel alpha subunits; brain (Types I, II, III) (Rattus norvegicus, UniProt P04775+P04774+P08104). Briefly: Displacement of [3H]batrachotoxin from rat brain sodium channel. The format is tissue-based. An outline of the steps:
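Radioligand competition binding was done by an outside contract lab (Pan Lab). Inhibition constants (Ki) were derived from displacement of the stated tritiated ligand. Each compound was tested at 10 µM. Where inhibition at that concentration stayed below 50%, no Ki was reported.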
Background: Loss of bound radioactivity is the signal in a displacement assay; it reports binding, not function.

Assay [2] concerns the target T1, Adrenergic receptor alpha-2 (Rattus norvegicus, UniProt P22086+P19328+P22909).
T1 sequence (P22086 whole entry): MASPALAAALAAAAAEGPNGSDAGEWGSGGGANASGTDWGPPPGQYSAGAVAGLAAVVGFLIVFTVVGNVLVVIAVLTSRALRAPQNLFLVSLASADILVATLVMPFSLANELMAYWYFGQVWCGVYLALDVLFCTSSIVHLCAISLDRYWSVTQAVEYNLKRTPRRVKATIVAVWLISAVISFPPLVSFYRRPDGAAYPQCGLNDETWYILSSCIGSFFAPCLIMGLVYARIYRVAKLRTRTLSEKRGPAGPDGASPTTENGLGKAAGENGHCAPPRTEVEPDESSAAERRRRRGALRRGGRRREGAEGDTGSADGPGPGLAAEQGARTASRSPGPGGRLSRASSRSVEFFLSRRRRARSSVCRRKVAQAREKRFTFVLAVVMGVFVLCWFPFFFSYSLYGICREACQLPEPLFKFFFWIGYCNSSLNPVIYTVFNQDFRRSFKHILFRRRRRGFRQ
T1 sequence (P19328 whole entry): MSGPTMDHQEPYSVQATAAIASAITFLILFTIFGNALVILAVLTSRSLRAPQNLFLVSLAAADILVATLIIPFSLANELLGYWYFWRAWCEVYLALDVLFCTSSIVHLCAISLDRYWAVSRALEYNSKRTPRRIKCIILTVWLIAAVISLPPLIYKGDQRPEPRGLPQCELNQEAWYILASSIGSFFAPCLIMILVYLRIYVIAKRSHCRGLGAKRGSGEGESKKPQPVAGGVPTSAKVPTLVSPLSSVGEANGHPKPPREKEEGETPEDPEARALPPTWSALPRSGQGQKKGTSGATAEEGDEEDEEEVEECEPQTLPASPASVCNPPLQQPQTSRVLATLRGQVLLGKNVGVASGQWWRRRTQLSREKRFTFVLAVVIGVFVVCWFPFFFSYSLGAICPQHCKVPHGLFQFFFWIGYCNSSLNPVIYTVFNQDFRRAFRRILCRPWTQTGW
T1 sequence (P22909 whole entry): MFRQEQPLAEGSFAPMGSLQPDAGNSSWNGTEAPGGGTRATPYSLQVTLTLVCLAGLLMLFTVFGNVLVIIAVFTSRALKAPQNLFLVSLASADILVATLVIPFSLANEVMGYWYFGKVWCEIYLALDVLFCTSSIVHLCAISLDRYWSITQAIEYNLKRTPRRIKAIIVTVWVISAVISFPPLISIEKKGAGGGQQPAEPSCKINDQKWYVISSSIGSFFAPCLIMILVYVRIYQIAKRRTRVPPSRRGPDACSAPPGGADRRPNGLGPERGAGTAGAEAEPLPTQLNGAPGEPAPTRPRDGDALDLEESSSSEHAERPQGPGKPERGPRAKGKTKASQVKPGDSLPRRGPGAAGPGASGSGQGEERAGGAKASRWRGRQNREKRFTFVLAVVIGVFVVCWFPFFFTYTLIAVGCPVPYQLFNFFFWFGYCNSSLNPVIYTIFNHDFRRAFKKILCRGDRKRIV
Briefly: Displacement of clonidine from Alpha-2 adrenergic receptor in rat brain cortex. The format is tissue-based. An outline of the steps: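 α2 competition binding run in triplicate with 1 nM [³H]clonidine plus 10 mM MgCl₂ in Tris pH 7.4, 30 min at room temperature. Test compounds at 1-100 µM. Nonspecific binding defined with 10 µM clonidine. Membranes collected on GF/B filters and washed twice with cold Tris. Protein 300-400 µg per assay. Ki given as mean ± SEM of 3-6 experiments.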

By Ki is commonly meant a dissociation constant, usually derived from enzyme kinetics or from competition with a known ligand. High values mean lower affinity, low ones higher affinity. Regarding `COc1ccccc1N1CCN(Cc2cn3c(O)nc4ccccc4c3n2)CC1`, the Ki amounted to 4.81 µM in assay [1] and 6.76 µM in assay [2].
As for `COc1ccccc1N1CCN(Cc2cnc3c4ccccc4nc(O)n23)CC1`, the Ki in assay [1] was 5.38 µM; in assay [2], 7.83 µM.
The like results for `Oc1nc2ccccc2c2ncc(CN3CCN(c4ccccc4Cl)CC3)n12` were, in that order, 2.46 µM and 2.72 µM.
In turn, `COc1ccccc1N1CCN(CC2CN=C3c4ccccc4N=C(SC)N32)CC1` (configuration not stated) showed a Ki in assay [1] of 0.404 µM.
